From ChEMBL document CHEMBL1146951, “Structure-guided identification of novel VEGFR-2 kinase inhibitors via solution phase parallel synthesis” (Bioorg Med Chem Lett, 2006)
Activity calls are given as the source filed them. The calls are words filed in the database; no cut-off is given here.

Assays:
[1] = biological target: T1, Vascular endothelial growth factor receptor 2 (Homo sapiens, UniProt P35968); assay: Inhibition of VEGFR2 at 1 uM
In short: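 Kinase activity of baculovirus-expressed human VEGFR2 enzyme.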

[2] = biological target: Vascular endothelial growth factor receptor 3 (Homo sapiens) (UniProt P35916); assay: Inhibition of VEGFR3 at 300 nM
[3] = biological target: Protein kinase C (PKC) (Homo sapiens) (UniProt O94806+P41743+P17252+P05129+Q05655+P05771+Q05513+Q02156+P24723+Q15139+Q04759); assay: Inhibition of PKC at 1 uM; assay type: protein assay
[4] = biological target: High affinity nerve growth factor receptor (Homo sapiens) (UniProt P04629); assay: Inhibition of TrkA at 1 uM
[5] = biological target: Cyclin-dependent kinase 1/cyclin B1 (Homo sapiens, UniProt P06493); assay: Inhibition of CDK1/CyclinB1; assay type: protein-complex assay
[6] = biological target: Vascular endothelial growth factor receptor 1 (Homo sapiens) (UniProt P17948); assay: Inhibition of VEGFR1 at 300 nM
[7] = biological target: T1, Vascular endothelial growth factor receptor 2; assay: Inhibition of VEGFR2
[8] = biological target: T2, Vascular endothelial growth factor receptor (Homo sapiens) (UniProt P17948+P35916+P35968); assay: Inhibition of microvessel growth in rat aortic ring at 4 nM; assay type: functional, tissue-based; settings: Aorta, target entry is the homologue from another species
In short: (§1)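 Rat aortic ring explants were cultured in serum-free collagen gel in serum-free MCDB 131 medium without exogenous VEGF. Microvessel sprouting was scored at peak growth (day 8) as percent inhibition relative to untreated controls. n = 8 replicates per concentration; inter-assay variability <10%. Statistics by Student Newman–Keuls test.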

[9] = biological target: T2, Vascular endothelial growth factor receptor (Homo sapiens); assay: Inhibition of microvessel growth in rat aortic ring at 40 nM; assay type: functional, tissue-based; settings: Aorta, target entry is the homologue from another species; in short: as §1
[10] = biological target: T2, Vascular endothelial growth factor receptor (Homo sapiens); assay: Inhibition of microvessel growth in rat aortic ring at 100 nM; assay type: functional, tissue-based; settings: Aorta, target entry is the homologue from another species; in short: as §1
[11] = biological target: T2, Vascular endothelial growth factor receptor (Homo sapiens); assay: Inhibition of microvessel growth in rat aortic ring at 400 nM; assay type: functional, tissue-based; settings: Aorta, target entry is the homologue from another species; in short: as §1
SVR = assay: Antitumor efficacy against SVR cells in nude mice at 30 mg/kg, po; assay type: functional, organism-based; design: dose 30 mg/kg; settings: Mus musculus
In short: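 SVR murine angiosarcoma cells implanted in the right flank of female athymic nude mice. On day 5 post-implantation, once tumors were palpable, mice were randomized (n = 8–10). Dosing was 30 mg/kg/dose orally twice a day for 10 days in Tween:PG 1:1 vehicle. Tumor growth was compared with vehicle-treated controls.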

T2 sequence (P17948 whole entry, looked up): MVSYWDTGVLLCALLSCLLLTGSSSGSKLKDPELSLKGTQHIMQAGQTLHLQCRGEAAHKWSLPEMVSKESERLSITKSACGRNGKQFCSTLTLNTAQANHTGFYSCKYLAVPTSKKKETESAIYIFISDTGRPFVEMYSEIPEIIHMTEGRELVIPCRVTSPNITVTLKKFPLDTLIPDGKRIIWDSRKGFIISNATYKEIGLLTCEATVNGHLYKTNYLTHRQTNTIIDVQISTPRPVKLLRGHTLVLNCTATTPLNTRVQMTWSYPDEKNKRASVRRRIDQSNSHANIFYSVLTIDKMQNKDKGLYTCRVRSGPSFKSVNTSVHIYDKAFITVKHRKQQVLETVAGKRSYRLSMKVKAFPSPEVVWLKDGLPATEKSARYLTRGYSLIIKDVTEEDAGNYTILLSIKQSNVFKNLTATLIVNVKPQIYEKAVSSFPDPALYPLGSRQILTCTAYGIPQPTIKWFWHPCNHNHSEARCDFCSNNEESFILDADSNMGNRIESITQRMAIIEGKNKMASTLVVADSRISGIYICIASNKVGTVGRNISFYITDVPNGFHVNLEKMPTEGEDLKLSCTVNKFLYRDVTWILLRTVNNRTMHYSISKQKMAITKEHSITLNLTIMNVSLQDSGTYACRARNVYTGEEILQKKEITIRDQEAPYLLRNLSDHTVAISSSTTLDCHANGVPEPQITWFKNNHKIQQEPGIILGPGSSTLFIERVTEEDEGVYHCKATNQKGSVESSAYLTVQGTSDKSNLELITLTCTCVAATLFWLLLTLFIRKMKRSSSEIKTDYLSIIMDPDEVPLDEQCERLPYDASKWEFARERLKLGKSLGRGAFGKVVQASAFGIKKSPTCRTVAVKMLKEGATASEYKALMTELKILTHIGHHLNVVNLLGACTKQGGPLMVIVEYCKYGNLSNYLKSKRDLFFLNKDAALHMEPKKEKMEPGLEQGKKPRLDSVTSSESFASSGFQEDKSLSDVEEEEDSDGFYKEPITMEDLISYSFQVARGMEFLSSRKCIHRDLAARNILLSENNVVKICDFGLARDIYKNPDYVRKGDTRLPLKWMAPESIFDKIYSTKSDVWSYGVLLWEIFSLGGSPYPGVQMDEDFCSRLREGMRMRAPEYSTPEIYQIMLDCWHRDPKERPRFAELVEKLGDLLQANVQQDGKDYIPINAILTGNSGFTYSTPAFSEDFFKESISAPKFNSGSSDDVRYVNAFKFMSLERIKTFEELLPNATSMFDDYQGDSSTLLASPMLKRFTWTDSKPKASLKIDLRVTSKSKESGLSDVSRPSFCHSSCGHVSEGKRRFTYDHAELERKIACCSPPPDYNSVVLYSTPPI
T2 sequence (P35916 whole entry, looked up): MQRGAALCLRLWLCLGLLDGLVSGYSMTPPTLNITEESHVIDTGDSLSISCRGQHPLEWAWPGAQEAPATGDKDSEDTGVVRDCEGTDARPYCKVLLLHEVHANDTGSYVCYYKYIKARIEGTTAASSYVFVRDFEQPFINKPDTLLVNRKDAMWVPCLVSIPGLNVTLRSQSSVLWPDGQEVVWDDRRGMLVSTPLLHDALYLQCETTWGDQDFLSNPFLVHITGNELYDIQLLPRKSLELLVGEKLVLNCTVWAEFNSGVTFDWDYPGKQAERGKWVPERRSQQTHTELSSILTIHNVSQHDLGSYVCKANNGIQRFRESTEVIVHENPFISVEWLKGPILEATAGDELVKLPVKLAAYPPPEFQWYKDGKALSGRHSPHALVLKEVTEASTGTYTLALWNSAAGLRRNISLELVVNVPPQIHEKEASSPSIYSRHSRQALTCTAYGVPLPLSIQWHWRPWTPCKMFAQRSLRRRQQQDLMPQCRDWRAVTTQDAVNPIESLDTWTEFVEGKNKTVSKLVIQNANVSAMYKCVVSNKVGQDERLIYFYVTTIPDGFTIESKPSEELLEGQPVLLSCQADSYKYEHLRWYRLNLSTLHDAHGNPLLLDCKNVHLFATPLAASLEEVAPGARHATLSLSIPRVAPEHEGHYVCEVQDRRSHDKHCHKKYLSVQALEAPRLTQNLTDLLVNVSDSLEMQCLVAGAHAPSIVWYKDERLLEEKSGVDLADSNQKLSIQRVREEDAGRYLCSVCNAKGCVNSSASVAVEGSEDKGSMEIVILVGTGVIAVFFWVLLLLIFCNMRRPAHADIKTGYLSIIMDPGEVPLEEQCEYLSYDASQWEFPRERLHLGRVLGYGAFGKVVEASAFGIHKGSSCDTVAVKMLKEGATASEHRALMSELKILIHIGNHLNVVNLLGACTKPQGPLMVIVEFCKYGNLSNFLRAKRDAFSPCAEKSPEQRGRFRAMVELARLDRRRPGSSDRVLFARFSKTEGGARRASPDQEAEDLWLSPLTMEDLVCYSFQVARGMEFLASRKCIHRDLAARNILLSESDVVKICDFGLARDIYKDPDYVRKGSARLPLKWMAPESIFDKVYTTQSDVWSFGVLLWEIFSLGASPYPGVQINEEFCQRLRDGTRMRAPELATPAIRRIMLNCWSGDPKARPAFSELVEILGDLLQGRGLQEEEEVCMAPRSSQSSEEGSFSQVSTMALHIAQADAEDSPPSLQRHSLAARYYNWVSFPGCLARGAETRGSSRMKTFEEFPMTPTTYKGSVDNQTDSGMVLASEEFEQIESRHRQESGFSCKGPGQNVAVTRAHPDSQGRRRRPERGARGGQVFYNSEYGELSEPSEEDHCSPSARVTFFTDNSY
T2 sequence (P35968 whole entry, looked up): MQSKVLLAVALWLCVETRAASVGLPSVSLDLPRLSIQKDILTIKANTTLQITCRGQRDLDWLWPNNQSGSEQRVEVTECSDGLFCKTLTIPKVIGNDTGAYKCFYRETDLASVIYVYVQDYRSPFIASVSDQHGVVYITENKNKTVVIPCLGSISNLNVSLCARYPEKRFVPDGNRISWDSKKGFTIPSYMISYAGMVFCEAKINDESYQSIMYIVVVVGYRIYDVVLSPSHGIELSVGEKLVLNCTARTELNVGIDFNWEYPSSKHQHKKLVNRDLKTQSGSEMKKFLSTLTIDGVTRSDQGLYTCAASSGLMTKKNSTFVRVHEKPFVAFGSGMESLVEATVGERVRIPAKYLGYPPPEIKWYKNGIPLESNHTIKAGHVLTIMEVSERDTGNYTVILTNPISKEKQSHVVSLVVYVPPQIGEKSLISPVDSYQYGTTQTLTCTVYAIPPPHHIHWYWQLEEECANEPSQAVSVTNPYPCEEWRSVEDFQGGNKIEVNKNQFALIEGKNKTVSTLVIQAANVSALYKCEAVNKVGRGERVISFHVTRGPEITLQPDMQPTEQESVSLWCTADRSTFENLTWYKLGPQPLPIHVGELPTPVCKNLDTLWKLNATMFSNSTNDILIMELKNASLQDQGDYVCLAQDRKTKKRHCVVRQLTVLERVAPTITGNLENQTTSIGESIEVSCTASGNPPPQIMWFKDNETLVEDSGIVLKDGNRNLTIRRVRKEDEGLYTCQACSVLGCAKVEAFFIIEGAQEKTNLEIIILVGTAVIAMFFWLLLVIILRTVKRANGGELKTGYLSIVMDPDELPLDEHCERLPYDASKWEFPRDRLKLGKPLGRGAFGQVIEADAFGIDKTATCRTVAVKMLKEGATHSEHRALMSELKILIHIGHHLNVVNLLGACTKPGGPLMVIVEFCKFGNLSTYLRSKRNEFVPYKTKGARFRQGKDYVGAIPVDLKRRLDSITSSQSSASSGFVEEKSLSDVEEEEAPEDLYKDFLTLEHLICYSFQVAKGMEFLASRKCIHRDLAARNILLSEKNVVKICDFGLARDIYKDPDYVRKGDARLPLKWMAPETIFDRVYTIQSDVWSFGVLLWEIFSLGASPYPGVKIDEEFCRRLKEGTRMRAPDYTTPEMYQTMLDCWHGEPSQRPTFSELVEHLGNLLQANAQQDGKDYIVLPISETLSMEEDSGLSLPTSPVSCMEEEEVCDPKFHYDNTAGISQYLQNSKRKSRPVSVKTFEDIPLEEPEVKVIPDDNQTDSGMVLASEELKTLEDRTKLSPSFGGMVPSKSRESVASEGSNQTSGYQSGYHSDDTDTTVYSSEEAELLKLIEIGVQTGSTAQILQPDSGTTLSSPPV
T1 sequence (P35968 whole entry): as the sequence (P35968 whole entry, looked up) above
Chain of Vascular endothelial growth factor receptor 1 (Homo sapiens) (P17948 whole entry): as the sequence (P17948 whole entry, looked up) above
Chain of High affinity nerve growth factor receptor (Homo sapiens) (P04629 33-796 limits assumed): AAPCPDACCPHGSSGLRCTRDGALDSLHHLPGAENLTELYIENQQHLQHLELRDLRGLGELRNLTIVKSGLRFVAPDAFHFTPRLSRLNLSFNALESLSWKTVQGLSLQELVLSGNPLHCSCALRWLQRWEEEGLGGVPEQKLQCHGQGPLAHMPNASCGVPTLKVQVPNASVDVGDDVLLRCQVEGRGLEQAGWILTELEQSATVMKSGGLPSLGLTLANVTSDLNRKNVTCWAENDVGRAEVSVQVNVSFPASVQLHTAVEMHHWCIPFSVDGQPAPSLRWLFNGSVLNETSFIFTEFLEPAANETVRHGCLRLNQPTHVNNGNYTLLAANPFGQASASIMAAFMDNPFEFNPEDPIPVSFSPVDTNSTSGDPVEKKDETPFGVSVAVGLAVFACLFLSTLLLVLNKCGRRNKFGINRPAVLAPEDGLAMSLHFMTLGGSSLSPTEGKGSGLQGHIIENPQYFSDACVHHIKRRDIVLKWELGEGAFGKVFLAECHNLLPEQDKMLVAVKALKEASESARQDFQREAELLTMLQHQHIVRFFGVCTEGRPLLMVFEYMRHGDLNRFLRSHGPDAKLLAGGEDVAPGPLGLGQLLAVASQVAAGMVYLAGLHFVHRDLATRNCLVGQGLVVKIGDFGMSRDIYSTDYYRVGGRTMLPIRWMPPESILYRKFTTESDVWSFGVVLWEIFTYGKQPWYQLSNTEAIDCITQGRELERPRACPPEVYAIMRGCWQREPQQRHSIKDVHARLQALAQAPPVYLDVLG
Chain of Vascular endothelial growth factor receptor 3 (Homo sapiens) (P35916 whole entry): as the sequence (P35916 whole entry, looked up) above

inhibition [1] | inhibition [2] | inhibition [3] | inhibition [4] | IC50 [5] | inhibition [6] | IC50 [7] | inhibition [8] | inhibition [9] | inhibition [10] | inhibition [11] | Structure (SMILES) | Activity (SVR)
23% |  |  |  |  |  |  |  |  |  |  | Cn1cc(/C=C2\C(=O)N(c3ccccc3)N=C2c2cnccn2)c2ccccc21 | 
5% |  |  |  |  |  |  |  |  |  |  | Cn1cc(CC2C(=O)NN=C2c2nccs2)c2ccccc21 (stereo not drawn) | 
 | 63% | 13% | 44% | > 100000 nM | 25% | 32 nM | 55% | 66% | 75% | 90% | Cn1cc(/C=C2\C(=O)NN=C2c2nccs2)c2cc3c(cc21)OCO3 | Active
